SKN-1 block: blocks SKN-1 activity in C. elegans; C. elegans VP596 Pgst-4::GFP/RFP ratio, acrylamide-induced, 24 h; inhibition, % at 21.8 µM; 360,000 tested, 0.49% active;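 active = interference check ratio from 0.5 to 1.5 plus GFP to RFP signal ratio inhibition reaching or exceeding a fixed threshold, cut at about 30% in these data, passing the limit was not always enough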
bovine MsrA act: activators of bovine methionine sulfoxide reductase A. purified bovine MsrA, absorbance read-out. activation, % at 10.6 µM. 360,000 tested, 0.3% active; in the data active = activation above about 7.5%;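 note: 0% = vehicle and 100% = reference activator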
MIN6 prolif-1: induces beta-cell replication in MIN6 cells; MIN6 cells proliferation, ATPlite luminescence, 48 h; cells starved in 0.2% serum; 100% = growth in 10% serum; proliferation, % at 10 µM; 330,000 tested, 0.29% active;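 active = compounds whose signal lies at least 3.5 SD above the mean of all wells on their plate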;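 note: 0% = DMSO-treated cells in low-serum medium and 100% = 10% serum control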
DAGLB inh: blocks human DAGLB lipase activity | 340,000 tested, 0.059% active | AID 504411 | inhibition, % at 5.17 µM | HEK293T DAGLB membrane lysate, EnzChek fluorogenic substrate; in the data active = inhibition above about 34%;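 note: 0% = enzyme with vehicle and 100% = wells lacking enzyme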
Target sequence (Q8NCG7 whole entry, looked up): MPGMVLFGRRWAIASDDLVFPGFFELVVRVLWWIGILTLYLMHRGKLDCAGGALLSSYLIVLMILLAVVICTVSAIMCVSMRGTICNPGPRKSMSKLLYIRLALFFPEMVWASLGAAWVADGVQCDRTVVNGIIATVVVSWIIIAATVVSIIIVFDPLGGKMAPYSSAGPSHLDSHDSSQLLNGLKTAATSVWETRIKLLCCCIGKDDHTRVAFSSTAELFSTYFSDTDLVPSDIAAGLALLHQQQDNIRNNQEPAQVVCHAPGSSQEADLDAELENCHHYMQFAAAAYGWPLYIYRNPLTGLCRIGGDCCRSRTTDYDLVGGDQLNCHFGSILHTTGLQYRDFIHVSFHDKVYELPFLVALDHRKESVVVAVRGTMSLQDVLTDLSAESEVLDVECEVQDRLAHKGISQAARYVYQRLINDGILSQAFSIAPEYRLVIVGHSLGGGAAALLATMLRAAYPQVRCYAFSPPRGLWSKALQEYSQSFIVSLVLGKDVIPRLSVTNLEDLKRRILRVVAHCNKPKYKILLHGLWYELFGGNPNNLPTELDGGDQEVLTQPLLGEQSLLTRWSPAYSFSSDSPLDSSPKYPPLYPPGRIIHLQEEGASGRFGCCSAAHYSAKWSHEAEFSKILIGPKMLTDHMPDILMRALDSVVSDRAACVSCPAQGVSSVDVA
MsrA inh: inhibits bovine methionine sulfoxide reductase A | purified bovine MsrA, absorbance read-out | inhibition, % at 15.5 µM | 360,000 tested, 0.75% active | AID 651718; in the data active = inhibition above about 4.5%;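 note: 0% = vehicle wells with enzyme and 100% = reference inhibitor wells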
MT1-MMP act inh: inhibitors of human MT1-MMP activation; AID 651647; HT1080 RFP-PRO-GFP cells, GFP/RFP ratio fluorescence, overnight; percent of plate control window, DMSO zero; GFP/RFP ratio change, % at 20 µM; 360,000 tested, 0.061% active;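 active = GFP/RFP ratio change of at least 30% with cell ATP level not reduced by more than half and red fluorescence within 50% of control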
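Material – HT1080 RFP-PRO-GFP cells · Control set – DMSO wells and RFP-L50D-GFP cells · Incubation – overnight cell settling, then overnight compound exposure, 37 °C, 5% CO2 · Compound dosing – single-point 20 µM compound, 1% DMSO · Read-out – GFP/RFP fluorescence ratio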
MIN6 prolif-2: MIN6 beta-cell replication induction, confirmed. shares compounds with MIN6 prolif-1. proliferation increase, % at 50 µM. 920 tested, under 10 active. MIN6 beta-cell proliferation, ATPlite luminescence, 48 h; cells kept in 0.2% serum; scaled between 0.2% and 10% serum;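 active = proliferation increase above 40% at any of the four tested concentrations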
The depositor's hits bear a star; . = no result given. Compounds with a hit are over-represented: about 1.8% of the library has one in this group of screens.

SMILES | SKN-1 block | bovine MsrA act | MIN6 prolif-1 | DAGLB inh | MsrA inh | MT1-MMP act inh | MIN6 prolif-2
NC(=O)c1ncn([C@@H]2O[C@H](C(=O)N[C@H](Cc3ccccc3)C(=O)N3CCN(c4ccc(Cl)cn4)CC3)[C@@H](O)[C@H]2O)n1 | . | . | . | . | 1 | . | .
Cc1ccccc1-c1nnc(-c2ccc(Cl)cc2)o1 | 24 | -10 | -3 | -18 | -1 | 0 | .
COc1cc2c(c3c1c(=O)c1cccc(F)c1n3C)C=CC(C)(C)O2 | . | . | . | . | 0 | . | .
Cc1nc2ccccn2c1C(=O)N/N=C/c1ccc([N+](=O)[O-])cc1 | . | . | -4 | . | . | . | .
CCNC(=O)N(C)[C@H]1C[C@H]2c3[nH]c4c(-c5ccccc5)cccc4c3CCN2C(=O)[C@H]1[C@H](C)O | . | . | . | . | 0 | . | .
CCOc1ccccc1C(=O)NCC(=O)Nc1ncccc1C | 4 | -1 | 12* | -4 | 2 | -1 | -1
COc1ccc(CCC(=O)OCC(=O)NCc2ccc(OC)c(OC)c2)cc1OC | -3 | -3 | 9.2* | -4 | 1 | 0 | 2
CCN(CC)CCOC(=O)c1ccc(NC(=S)NC(=O)/C=C/c2ccco2)cc1 | . | . | -1 | . | . | . | .
CCOc1ncccc1C(=O)Nc1cccc(S(=O)(=O)NC2=NCCC2)c1 | -3 | -4 | 12* | 3 | 1 | 3 | 0
Cc1ccc(NC(=O)c2ncn(CCCNCc3ccccn3)n2)cc1C | 8 | -12 | . | -5 | -1 | -2 | .
COc1ccccc1Nc1nc(C)nc2c1oc1ccccc12 | 5 | -2 | 10* | -10 | 2 | 0 | 3
CC1(C)C=C(c2ccc(C=O)s2)CC(C)(C)N1 | -12 | 1 | -1 | 2 | 2 | 0 | .
CNC(=S)N(CCc1c(C)[nH]c2ccc(C)cc12)Cc1cccnc1 | -4 | 1 | 13* | -2 | -1 | 1 | -4
O=C(NC1CCCCCC1)C1CCN(S(=O)(=O)c2ccc(F)cc2)CC1 | -8 | -2 | 6.5* | 2 | 3 | -3 | 1
COc1cc2c(cc1OC)C1=C(C#N)CCC(=NC(=O)c3ccco3)N1CC2 | 12 | -4 | 9.8* | 2 | 3 | 1 | 4
CCC(=O)N1CCc2cc(OC)c(OC)cc2C1COc1ccc(F)cc1 (stereo not drawn) | 7 | -3 | 9.3* | -1 | 0 | 4 | -1
CN1C(=O)[C@H]2[C@@H](/C=C/c3ccccc3)N3C(=O)CN(CC4CC4)C(=O)[C@@]3(C)[C@H]2C1=O | 0 | -6 | 0 | -2 | 0 | 0 | .
CCNS(=O)(=O)c1ccc(NC(=O)c2cccnc2)cc1 | 10 | -13 | 11* | 0 | -1 | . | -2
Cc1[nH]c2ccccc2c1/C=N/NC(=O)CNC(=O)c1ccco1 | 15 | -4 | 2 | . | 0 | 3 | .
CS(=O)(=O)N1CCCC(C(=O)N2CCN(c3cccc(Cl)c3)CC2)C1 (stereo not drawn) | 0 | -6 | 1 | 0 | 1 | -8 | .
CCc1nn(C(CC)C(=O)NCc2cccc(OC)c2OC)c(=O)c2cc3occc3n12 (stereo not drawn) | 20 | -1 | 14* | 0 | -1 | -3 | -6
Nc1c(C(=O)Nc2ccc(Br)cc2)sc2nc(-c3ccco3)ccc12 | 12 | -6 | -6 | 16 | 2 | -26 | .
CCOC(=O)C1=C(COC(=O)c2sccc2C)NC(=O)NC1C (stereo not drawn) | -12 | -3 | 11* | 1 | 0 | -1 | 4
Clc1ccccc1N1CCN(c2ncnc3nc[nH]c23)CC1 | -6 | -3 | 13* | 1 | 1 | 2 | 1
O=C1c2cccc3cccc(c23)C(=O)N1Cc1cccnc1 | 4 | -5 | -1 | 1 | 1 | -1 | .
SMILES | SKN-1 block | bovine MsrA act | MIN6 prolif-1 | DAGLB inh | MsrA inh | MT1-MMP act inh | MIN6 prolif-2
Cc1cccc(NC(=O)C2CCN(C(=O)[C@@H]3Cc4ccccc4CN3)CC2)c1 | -5 | -1 | 5.2* | 2 | 0 | 0 | -4
O=C(NCc1ccccc1)[C@@H]1CCCN1C(=O)[C@H]1CCCN1C(=O)c1cccc2ccccc12 | . | . | . | . | 0 | . | .
COc1ccc(C(=O)NCCS(=O)(=O)N2CCCCCC2)cc1 | -4 | -4 | -3 | -1 | 0 | 1 | .
CCOC(=O)c1c(C)[nH]c(C(=O)N/N=C/c2ccc(Br)cc2)c1C | 0 | -2 | -6 | -13 | 2 | 12 | .
Cc1c([N+](=O)[O-])c2ccc(O)cc2n1-c1ccccc1 | 4 | -4 | 15* | 0 | 1 | -16 | 8
CCCC(=O)N1CCN(c2ccc([N+](=O)[O-])c(NC(C)c3ccccc3)c2)CC1 (stereo not drawn) | -15 | -10 | -4 | 2 | 3 | 2 | .
CCOC(=O)Cc1csc(NC(=O)C(C)c2ccc([N+](=O)[O-])cc2)n1 (stereo not drawn) | -3 | -11 | -2 | -2 | -1 | -2 | .
COc1ccc(C2=Nn3c(nnc3-c3ccncc3)SC2)cc1OC | -4 | -9 | 8.6* | -1 | 3 | -9 | 6
CCOc1ccc(NC(=O)CN(C)C(=O)c2cc(S(=O)(=O)N3CCCCC3)ccc2C)cc1OCC | 9 | 0 | 12* | -3 | -1 | 4 | 5
COC(=O)C1=C(C)N(Cc2cccc(C(F)(F)F)c2)C(=NCc2ccc(OC)cc2)NC1c1ccc(Cl)cc1 (stereo not drawn) | . | . | . | . | -1 | . | .
CCOC(=O)C1CCN(C(=O)C2(NC(=O)Nc3ccc(F)cc3F)CCCCC2)CC1 | 10 | 0 | 7.6* | -2 | -1 | -2 | -1
CN1CCN(P(=O)(c2ccccc2)c2nc3ccccc3s2)CC1 (stereo not drawn) | 2 | -6 | 5.9* | 1 | 1 | -1 | 0
COc1ccc(NC(C)=O)cc1S(=O)(=O)Nc1ccc2c(c1)OCCO2 | 10 | -4 | 7.9* | -1 | 2 | -1 | -3
CCCCn1c(-c2nonc2N)nc2ccccc21 | 25 | -8 | 8.1* | -10 | 0 | -12 | -4
CC(C)(C(N)=O)N1CCN(c2ncc(C(F)(F)F)cc2Cl)CC1 | 12 | 1 | 2 | -3 | 0 | -3 | .
C=CCOn1c(=O)c(-c2ccc(Cl)cc2)[n+]([O-])c2ccccc21 | -1 | -4 | 0 | -6 | 0 | 2 | .
COc1ccc(/C=C/C(=O)OCC(=O)NC2CCCC2)cc1OC | 8 | -1 | 11* | 4 | 3 | 1 | 4
CC(=O)Nc1n[nH]c(S(=O)(=O)Cc2ccc(Cl)cc2Cl)n1 | 0 | -3 | 8.0* | -3 | 1 | 4 | 1
COc1ccccc1Nc1ccncc1[N+](=O)[O-] | 9 | -7 | 8.1* | 0 | 0 | 0 | 6
